Paper PMC4306626 (Journal of chromatography. B, Analytical technologies in …, 2015)
Values joined by “and” are separate entries in the source; they are usually repeats but may differ in a detail not shown here. Identical values can stand only once. Marks after values point to notes of the source that are not given here. Values belong to the molecule of their own block, whether it stands above or below them.

How the values were obtained:
[1] = cited from earlier work
[2] = system: endothelial cells; conditions: in vitro; cited from earlier work
[3] = system: c-Myc and Cyclin D; conditions: breast and prostate cancer cell lines; cited from earlier work
[4] = system: Rho GTPase Cdc42; conditions: higher concentrations; cited from earlier work
[5] = system: murine melanoma cell; conditions: cited from earlier work
[6] = system: mammary fat pad tumor; conditions: 25 mg/kg body weight (BW), nude mice; cited from earlier work
[7] = system: Rac; conditions: read-out: IC50, Rac activity; metastatic cancer cells; cited from earlier work
[8] = Physicochemical properties
[9] = system: Akt and Jun kinase (JNK); conditions: breast and prostate cancer cell lines; cited from earlier work
[10] = system: metastatic cancer cells; conditions: cited from earlier work
[11] = system: human T-lymphocyte; conditions: cited from earlier work
[12] = Pharmacokinetics in nude mice after single IP or PO dose; format: in vivo, athymic nude (Nu/Nu) mice; conditions: for clearance (Cl/F): range over doses; for AUC(0-t) / Cmax / MRT / Vd/F / MRT inf / Tmax / half-life / AUC(0-inf): female, athymic nude (Nu/Nu), mouse, plasma
How it was run: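 Female athymic nude mice, 3–4 weeks old, received a single 0.1 mL dose at 10, 20 or 40 mg/kg, given IP or by oral gavage. Vehicle was cremophor:ethanol:PBS (12.5:12.5:75). Four to five mice per group were killed at 0.5, 1, 4, 8 and 12 h. Cardiac blood went into sodium citrate on ice. Plasma was protein-precipitated with internal standard and assayed by UPLC/MS/MS (5–1000 ng/mL). Pooled non-compartmental analysis used linear/log-linear trapezoids.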

[13] = Stability of EHop-016 in mouse plasma; format: in vitro ADME; conditions: for Concentration Measured (Mean ± S.D.): n=6; for Accuracy (% RE): stable if within ± 15 %
How it was run: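 Test compound was spiked into mouse plasma at 5 and 1000 ng/mL and held on the bench for 5 h, six replicates per level. It was then extracted by protein precipitation and quantified by UPLC/MS/MS against plasma calibration standards. Accuracy was %RE against nominal and precision was %RSD. The compound counted as stable when %RE was within ± 15 %.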

[14] = system: murine leukemic cell; conditions: cited from earlier work
[15] = system: human leukemic cell; conditions: cited from earlier work
[16] = system: Rac with the guanine nucleotide exchange factor Vav2; conditions: cited from earlier work
[17] = system: p21-activated kinase 1 (PAK1); conditions: cited from earlier work
[18] = system: metastatic cancer cells; conditions: higher concentrations; cited from earlier work
[19] = Benchtop (5 Hr), nominal 5 ng/mL
[20] = Benchtop (5 Hr), nominal 1000 ng/mL

Structure (SMILES): CS(=O)(=O)CCNCc1ccc(-c2ccc3ncnc(Nc4ccc(OCc5cccc(F)c5)c(Cl)c4)c3c2)o1 [lapatinib]
systemic bioavailability (F) ([1]; 10 mg/kg oral input): 43 – 50%
time-to-peak (Tmax) ([1]; PO, 10 mg/kg, male mice): 0.5 h

pKa [8]: 5
lipid solubility ([8]; source not stated): highly lipid-soluble
Cl/F ([12]; IP, 10 mg/kg): 494.2 ± 79.4 mL/h
Lambda-z ([12]; IP, 10 mg/kg): .12 ± 0.01 hr ^−1
AUC0-t/Dose ([12]; IP, 10 mg/kg, n=5): 32.80 ± 4.21^a
Cl/F ([12]; IP, 20 mg/kg): 464.7 ± 51.5 mL/h
Lambda-z ([12]; IP, 20 mg/kg): .15 ± .01 hr ^−1
AUC0-t/Dose ([12]; IP, 20 mg/kg, n=5): 38.42 ± 3.53^a
Cl/F ([12]; IP, 40 mg/kg): 394.2 ± 46.6 mL/h
Lambda-z ([12]; IP, 40 mg/kg): .18 ± .01 hr ^−1
AUC0-t/Dose ([12]; IP, 40 mg/kg, n=5): 46.75 ± 5.42^a
clearance (Cl/F) ([12]; IP): 394 to 494 mL/h and 394.2 to 494.2 mL/h
relative bioavailability after oral gavage ([12]; PO vs IP, range over the tested doses): 26% - 40%
plasma drug concentrations lower after PO than after IP ([12]; PO vs corresponding IP dosages): ~ 10 times
Cl/F ([12]; PO, 10 mg/kg): 1315.3 mL/h and 1315.3 ± 281.7 mL/h
Lambda-z ([12]; PO, 10 mg/kg): .20 ± .01 hr ^−1
AUC0-t/Dose ([12]; PO, 10 mg/kg, n=4): 13.37 ± 2.25
Frel (relative bioavailability, PO to IP) ([12]; PO, 20 mg/kg): 33.4 ± 4.9%
AUC0-t/Dose ([12]; PO, 20 mg/kg, n=4): 12.85 ± 3.11
Cl/F ([12]; PO, 40 mg/kg): 1251.4 mL/h and 1251.4 ± 388.1 mL/h
Frel (relative bioavailability, PO to IP) ([12]; PO, 40 mg/kg): 26.0 ± 3.1%
Lambda-z ([12]; PO, 40 mg/kg): .12 ± .001 hr ^−1
AUC0-t/Dose ([12]; PO, 40 mg/kg, n=4): 12.17 ± 2.9
clearance (Cl/F) ([12]; PO): 1251 to 1315 mL/h
elimination half-life (t1/2) ([12]; PO, range over the tested doses): 3.44 to 5.87 h
Vss ([12]; after IP doses, approximately): 65 to 72 L/kg BW
AUC(0-t) ([12]; ip): 328 to 1870 ng·h/mL
Cmax ([12]; ip): 163 to 835 ng/mL
MRT ([12]; ip): 4.21 to 6.75 h
Vd/F ([12]; ip): 2.2 to 4.1 L
AUC(0-t) ([12]; ip, 10 mg/kg): 328 ± 42.1 ng·h/mL
Cmax ([12]; ip, 10 mg/kg): 163 ± 17.7 ng/mL
MRT inf ([12]; ip, 10 mg/kg): 6.75 ± 0.27 h
Tmax ([12]; ip, 10 mg/kg): 0.5 h
Vd/F ([12]; ip, 10 mg/kg): 4.09 ± 0.297 L
half-life ([12]; ip, 10 mg/kg, t1/2, IP): 5.73 ± 0.43 h
AUC(0-t) ([12]; ip, 20 mg/kg): 768 ± 70.6 ng·h/mL
Cmax ([12]; ip, 20 mg/kg): 455 ± 50.3 ng/mL
MRT inf ([12]; ip, 20 mg/kg): 4.73 ± 0.27 h
Tmax ([12]; ip, 20 mg/kg): 0.5 h
Vd/F ([12]; ip, 20 mg/kg): 3.12 ± 0.0927 L
half-life ([12]; ip, 20 mg/kg, t1/2, IP): 4.66 ± 0.35 h
AUC(0-inf) ([12]; ip, 40 mg/kg): 328 to 1870 ng·h/mL
AUC(0-t) ([12]; ip, 40 mg/kg): 1870 ± 217 ng·h/mL
Cmax ([12]; ip, 40 mg/kg): 834 ± 88.9 ng/mL
MRT inf ([12]; ip, 40 mg/kg): 4.21 ± 0.14 h
Tmax ([12]; ip, 40 mg/kg): 0.5 h
Vd/F ([12]; ip, 40 mg/kg): 2.16 ± 0.337 L
half-life ([12]; ip, 40 mg/kg, t1/2, IP): 3.79 ± 0.12 h
Tmax ([12]; other: intraperitoneal and oral, 20 mg/kg): 0.5 h
AUC(0-t) ([12]; po): 134 to 487 ng·h/mL
Cmax ([12]; po): 26 to 90 ng/mL
MRT ([12]; po): 6.59 to 8.76 h
Vd/F ([12]; po): 6.5 to 10.6 L
AUC(0-t) ([12]; po, 10 mg/kg): 134 ± 22.5 ng·h/mL
Cmax ([12]; po, 10 mg/kg): 26.1 ± 10.1 ng/mL
MRT inf ([12]; po, 10 mg/kg): 6.59 ± 0.37 h
Tmax ([12]; po, 10 mg/kg): 0.5 h
Vd/F ([12]; po, 10 mg/kg): 6.53 ± 1.78 L
half-life ([12]; po, 10 mg/kg, t1/2, PO): 3.44 ± 0.15 h
AUC(0-t) ([12]; po, 20 mg/kg): 257 ± 62.3 ng·h/mL
Cmax ([12]; po, 20 mg/kg): 35.1 ± 11 ng/mL
Tmax ([12]; po, 20 mg/kg): 1 h
AUC(0-inf) ([12]; po, 40 mg/kg): 133 to 487 ng·h/mL
AUC(0-t) ([12]; po, 40 mg/kg): 487 ± 116 ng·h/mL
Cmax ([12]; po, 40 mg/kg): 89.7 ± 17.6 ng/mL
MRT inf ([12]; po, 40 mg/kg): 8.76 ± 0.43 h
Tmax ([12]; po, 40 mg/kg): 0.5 h
Vd/F ([12]; po, 40 mg/kg): 10.6 ± 3.39 L
half-life ([12]; po, 40 mg/kg, t1/2, PO): 5.87 ± 0.06 h
share of the drug in the bloodstream ([12]; suggested by Vss values): < 1%
stability in mouse plasma ([13]; 12 freeze-thaw cycles lasting 12 hours and six freeze-thaw cycles lasting 24 hours): stable
Concentration Measured (Mean ± S.D.) [13, 19]: 4.67 ± 0.36 ng/mL
Accuracy (% RE) [13, 19]: −6.6 % RE
Concentration Measured (Mean ± S.D.) [13, 20]: 999.39 ± 17.23 ng/mL
Accuracy (% RE) [13, 20]: −0.1 % RE
Accuracy (% RE) ([13]; Freeze-Thaw 6 Cycles (24 Hr), nominal 5 ng/mL): 14.3 % RE
Accuracy (% RE) ([13]; Freeze-Thaw 6 Cycles (24 Hr), nominal 1000 ng/mL): 11.6 % RE
Concentration Measured (Mean ± S.D.) ([13]; Freeze-Thaw 6 Cycles (24 Hr), −80°C, nominal 5 ng/mL): 5.71 ± 0.34 ng/mL
Concentration Measured (Mean ± S.D.) ([13]; Freeze-Thaw 6 Cycles (24 Hr), −80°C, nominal 1000 ng/mL): 1116.32 ± 27.38 ng/mL
Accuracy (% RE) ([13]; Freeze-Thaw 12 Cycles (12 Hr), nominal 5 ng/mL): 11.3 % RE
Accuracy (% RE) ([13]; Freeze-Thaw 12 Cycles (12 Hr), nominal 1000 ng/mL): 12.8 % RE
Concentration Measured (Mean ± S.D.) ([13]; Freeze-Thaw 12 Cycles (12 Hr), −80°C, nominal 5 ng/mL): 5.57 ± 0.05 ng/mL
Concentration Measured (Mean ± S.D.) ([13]; Freeze-Thaw 12 Cycles (12 Hr), −80°C, nominal 1000 ng/mL): 1127.70 ± 14.36 ng/mL
Accuracy (% RE) ([13]; Long Term Stability 26 Days, nominal 5 ng/mL): 4.9 % RE
Accuracy (% RE) ([13]; Long Term Stability 26 Days, nominal 1000 ng/mL): 0.4 % RE
Concentration Measured (Mean ± S.D.) ([13]; Long Term Stability 26 Days, −20°C, nominal 5 ng/mL): 5.24 ± 0.08 ng/mL
Concentration Measured (Mean ± S.D.) ([13]; Long Term Stability 26 Days, −20°C, nominal 1000 ng/mL): 1004.39 ± 25.98 ng/mL
Accuracy (% RE) ([13]; Long Term Stability 111 Days, nominal 5 ng/mL): −1.3 % RE
Accuracy (% RE) ([13]; Long Term Stability 111 Days, nominal 1000 ng/mL): −4.3 % RE
Concentration Measured (Mean ± S.D.) ([13]; Long Term Stability 111 Days, −20°C, nominal 5 ng/mL): 4.94 ± 0.29 ng/mL
Concentration Measured (Mean ± S.D.) ([13]; Long Term Stability 111 Days, −20°C, nominal 1000 ng/mL): 956.77 ± 79.26 ng/mL
Concentration Measured (Mean ± S.D.) ([13]; Post Preparation (237 Hours), ambient temperature, nominal 10 ng/mL): 10.79 ± 0.25 ng/mL
Concentration Measured (Mean ± S.D.) ([13]; Post Preparation (237 Hours), ambient temperature, nominal 30 ng/mL): 32.20 ± 1.40 ng/mL
Concentration Measured (Mean ± S.D.) ([13]; Post Preparation (237 Hours), ambient temperature, nominal 75 ng/mL): 83.79 ± 2.06 ng/mL
Concentration Measured (Mean ± S.D.) ([13]; Post Preparation (237 Hours), ambient temperature, nominal 750 ng/mL): 838.83 ± 22.57 ng/mL
Accuracy (% RE) ([13]; Post Preparation (237 Hours), nominal 10 ng/mL): 7.88 % RE
Accuracy (% RE) ([13]; Post Preparation (237 Hours), nominal 30 ng/mL): 7.32 % RE
Accuracy (% RE) ([13]; Post Preparation (237 Hours), nominal 75 ng/mL): 11.72 % RE
Accuracy (% RE) ([13]; Post Preparation (237 Hours), nominal 750 ng/mL): 11.84 % RE
stability in mouse plasma ([13]; all of the conditions tested in the validation): very stable
stability in mouse plasma ([13]; ambient temperature, five hours and 237 hours): stable
stability in mouse plasma ([13]; long-term at –20°C, 26 days and 111 days): stable
Structure (SMILES): CCn1c2ccccc2c2cc(Nc3ccnc(NCCCN4CCOCC4)n3)ccc21 [EHop-016, (N4-(9-Ethyl-9H-carbazol-3-yl)-N2-(3-morpholin-4-yl-propyl)-pyrimidine-2,4-diamine)]
Rac activity and capillary tube formation of endothelial cells [2]: inhibition
expression of c-Myc and Cyclin D [3]: decreased
concentration at which activity of the Rho GTPase Cdc42 is inhibited [4]: > 10 µM
murine melanoma cell migration [5]: inhibits
tumor growth, metastasis and angiogenesis [6]: effective at reducing mammary fat pad tumor growth, metastasis, and angiogenesis
IC50 [7]: 1000 nM
Akt and Jun kinase (JNK) activities [9]: decreased
Rac-directed lamellipodia formation and directed cell migration [10]: inhibit
human T-lymphocyte migration [11]: inhibits
murine leukemic cell growth [14]: inhibits
human leukemic cell growth [15]: inhibits
interaction of Rac with Vav2 [16]: disrupt
activity of PAK1 [17]: inhibit
concentration at which apoptosis is activated [18]: > 10 µM
concentration at which cell viability is reduced [18]: > 10 µM
